M5 ag – human M5 muscarinic receptor agonists, primary screen, CHO-K1 cells, Fluo-8 calcium fluorescence | CHO-K1 hM5 cells; 0% DMSO wells, 100% maximal acetylcholine response | AID 624037, 2012 | activation, % at 3 µM | Muscarinic acetylcholine receptor M5 (Homo sapiens), P08912 | hit rate 0.19% among 360,000;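 active = activation above the run's mean over test compounds plus 3 SD, cut at about 23% in these data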;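 note: signal is peak over basal fluorescence ratio across the kinetic read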
Target sequence (P08912 whole entry, looked up): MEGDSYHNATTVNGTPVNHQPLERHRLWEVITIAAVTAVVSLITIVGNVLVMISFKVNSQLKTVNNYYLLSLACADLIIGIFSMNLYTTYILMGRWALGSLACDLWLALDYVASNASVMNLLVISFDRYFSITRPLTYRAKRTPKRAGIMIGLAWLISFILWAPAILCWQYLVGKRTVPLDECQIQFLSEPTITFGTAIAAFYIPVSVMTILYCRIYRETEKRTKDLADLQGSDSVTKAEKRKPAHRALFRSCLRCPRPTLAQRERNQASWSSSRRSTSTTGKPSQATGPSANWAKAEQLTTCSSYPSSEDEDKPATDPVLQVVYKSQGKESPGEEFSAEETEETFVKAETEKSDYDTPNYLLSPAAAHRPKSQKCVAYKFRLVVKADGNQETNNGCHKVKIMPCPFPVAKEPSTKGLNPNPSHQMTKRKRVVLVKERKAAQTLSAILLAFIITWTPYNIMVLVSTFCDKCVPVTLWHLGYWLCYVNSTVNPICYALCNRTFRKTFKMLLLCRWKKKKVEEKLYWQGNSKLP
CHRM4 antagonist – human M4 muscarinic receptor antagonists, primary screen, CHO cells, Fluo-8 calcium fluorescence; inhibition, % at 3 µM; CHO-hM4 cells, ACh EC80; hit rate 0.73% among 360,000; Muscarinic acetylcholine receptor M4 (Homo sapiens), P08173; AID 624125, 2012;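 active = inhibition above its plate's cutoff, the mean inhibition of sample wells plus 3 SD, cut at about 27% in these data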;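 note: 0% = acetylcholine EC80 with DMSO and 100% = DMSO without agonist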
M4 ag – human M4 muscarinic receptor agonists, primary screen, CHO-K1 cells, Fluo-8 calcium fluorescence; CHO-K1 hM4/Gqi5; vehicle 0%, full acetylcholine response 100%; hit rate 0.14% among 360,000; Muscarinic acetylcholine receptor M4 (Homo sapiens), P08173; activation, % at 3 µM;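 active = activation above the run mean over all test wells plus 3 SD, cut at about 32% in these data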;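 note: peak over basal fluorescence ratio per well then scaled between controls; 0% = DMSO wells and 100% = acetylcholine at EC100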
M5 PAM – human M5 muscarinic receptor positive allosteric modulators, primary screen, CHO-K1 cells, Fluo-8 calcium fluorescence; hit rate 0.3% among 360,000; Muscarinic acetylcholine receptor M5 (Homo sapiens), P08912; CHO-K1 hM5, ACh EC20 PAM; 0% = ACh EC20, 100% = ACh EC100; activation, % at 3 µM;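 active = activation above the run cutoff, the mean activation of all test compounds plus 3 SD, cut at about 18% in these data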
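Measured by: Fluo-8 calcium fluorescence; material: human M5 receptor in CHO-K1 cells; schedule: Post-acetylcholine fluorescence recording 140 s; benchmarks: low control EC20 acetylcholine (0%), high control EC100 acetylcholine (100%); read-out: Max/basal fluorescence ratio as % of EC20–EC100 ACh window; compound: single dose, 3 µM nominal final test concentration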
CHRM4 PAM – human M4 muscarinic receptor positive allosteric modulators, primary screen, CHO-K1 cells, Fluo-8 calcium fluorescence; Muscarinic acetylcholine receptor M4 (Homo sapiens), P08173; CHO-K1 hM4/Gqi5, ACh EC20; 0% = ACh EC20, 100% = maximal ACh; activation, % at 3 µM; hit rate 0.4% among 360,000;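 active = activation above its plate's cutoff, the mean activation of sample wells plus 3 SD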
M5 antag – human M5 muscarinic receptor antagonists, primary screen, CHO cells, Fluo-8 calcium fluorescence; inhibition, % at 3 µM; Muscarinic acetylcholine receptor M5 (Homo sapiens), P08912; hit rate 0.59% among 360,000; CHO-hM5 cells, ACh EC80;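 active = inhibition above a per-plate cutoff, the mean of that plate's test compounds plus 3 SD, cut at about 27% in these data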;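 note: 0% = acetylcholine EC80 with DMSO and 100% = DMSO without agonist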
Numbers without * were called inactive. Compounds with a hit are over-represented: about 1.8% of the library has one in this group of screens.

SMILES	M5 ag	CHRM4 antagonist	M4 ag	M5 PAM	CHRM4 PAM	M5 antag
COCC(=O)N[C@H]1CC[C@@H](CC(=O)NCc2ccccc2OC)O[C@@H]1CO	-0.2	-7.6	1.8	0.4	4.7	-6.5
Cc1cc(C(=O)COc2cccnc2[N+](=O)[O-])c(C)n1Cc1cccs1	4.6	11.1	14.9	-14.6	-12.0	17.9
Clc1ccc(OCCn2ccnc2)c(Br)c1	-11.5	1.0	-0.3	27.0*	0.3	8.0
CCOCCc1nnc(NC(=O)CS(=O)(=O)Cc2ccccc2)s1	-1.7	3.5	-1.2	2.2	-4.7	-1.1
COc1cc(/C=C2/SC(=S)N(CC3CCCO3)C2=O)ccc1O (stereo not given)	22.7	17.9	32.7*	-8.2	-24.8	18.0
Cc1cccc(C(=O)Nc2ccccc2C(=O)OCC(=O)Nc2ccc(C#N)cc2)c1	-0.2	13.6	10.4	-16.4	-13.7	27.8*
CCOC(=O)C1(CC2CCCCO2)CCN(Cc2cc3ccccc3[nH]2)CC1 (stereo not given)	61.6*	59.4*	124.8*	-21.1	-23.7	34.5*
CCCC(C(=O)Nc1ccc(S(=O)(=O)N2CCOCC2)cc1)c1ccccc1 (stereo not given)	23.3*	4.4	22.1	-5.8	-5.3	5.2
O=C(NC(=S)Nc1ccc(CN2CCCCC2)cc1)c1cccc(OCc2ccccc2)c1	-16.8	39.0*	7.1	-33.1	-27.1	47.6*
CCCNC(=O)Cn1c(=O)/c(=C\c2ccc(-c3ccc([N+](=O)[O-])cc3)o2)s/c1=C\C(=O)C(C)(C)C	25.3*	17.9	31.5	-7.4	-4.4	26.8
COc1ccc(S(=O)(=O)N(C)C[C@@H]2OCc3cnnn3CCCC(=O)N([C@@H](C)CO)C[C@@H]2C)cc1	1.1	-17.1	0.6	-3.0	19.1*	-4.9
Cc1cc(C)cc(NC(=O)c2nnn(Cc3cc(C)ccc3C)c2N)c1	28.1*	14.7	32.4*	-5.2	-10.0	16.5
Cc1cc(N2CCOCC2)ccc1/C=C\[N+](=O)[O-]	15.9	19.6	6.1	2.4	-7.2	30.8*
CCC[C@@H](CN1CCC[C@H]1CN1C(N)=NC[C@@H]1Cc1ccccc1)N1C[C@@H](Cc2ccccc2)N(CCCC2CCCC2)C1=N	-8.9	12.2	-0.2	-38.5	-12.5	20.9
COc1cc2c(cc1OC)CN(C(=O)CNS(=O)(=O)c1ccc(C)c(C)c1)CC2	1.5	19.4	16.0	23.2*	29.8*	21.3
CCCCNc1c(-c2cccc(-c3ccc(OC)cc3)c2)nc2cc(C)ccn12	-7.2	41.5*	15.2	-32.4	-13.1	27.8*
COc1ccc(Nc2ncnc3sccc23)cc1	-1.2	-2.8	1.9	1.5	4.3	19.8
O=C(Nc1ccc(Cl)c(Cl)c1)Nc1ccccc1NS(=O)(=O)c1cccs1	4.5	5.7	13.1	-19.1	-9.4	30.1*
CC1Cc2nc(SCC(=O)c3ccccc3)n(Cc3ccccc3)c(=O)c2S1 (stereo not given)	-4.3	-2.5	4.1	-4.9	-5.0	1.1
O=S(=O)(O)c1cc(O)ccc1O	36.2*	-7.8	1.8	-13.4	0.0	-9.9
COc1ccc(C2=Nn3c(nnc3-c3ccccc3OC)SC2)cc1OCC1CC1	-11.0	4.3	2.2	-6.2	11.8	-2.7
O=C(CCNC(=O)N1CC(=O)Nc2ccccc21)NCCc1cccc(F)c1	-4.2	-1.6	0.4	-1.1	5.9	-6.4
CC1CC(C)CN(C(=O)C(C)N2CCN(S(=O)(=O)c3ccc(C(F)(F)F)cc3)CC2)C1 (stereo not given)	2.2	1.6	3.9	-4.0	4.1	-2.6
Cc1ccccc1NS(=O)(=O)c1cc(OCC(N)=O)c(C)cc1Cl	6.8	0.6	1.1	10.6	0.8	2.0
O=C(Nc1cccc(-c2cnc3ccccc3n2)c1)c1cccc(NC(=O)c2ccco2)c1	3.7	41.6*	20.1	-17.6	-24.5	25.9
SMILES	M5 ag	CHRM4 antagonist	M4 ag	M5 PAM	CHRM4 PAM	M5 antag
CCOC(=O)C1=C(C)N(CC(C)C)C(=O)C1	1.6	-10.0	1.7	0.6	22.2*	6.5
CC(C)NC(=O)N1Cc2cc(C(=O)NC3CCCCC3)nc(-c3cccc(-c4cccnc4)c3)c2[C@@H]1CCO	2.8	5.7	11.0	-13.1	-7.8	11.6
CC(C)c1nc2c(c(=O)n(C)c(=O)n2C)n1C	-2.7	2.5	2.6	-1.6	6.7	-0.5
O=C(CN(Cc1ccccc1)C(=O)c1csnn1)NCc1ccc2c(c1)OCO2	4.5	-17.3	6.9	28.1*	2.6	14.0
O=S(=O)(Nc1nc2ccccc2[nH]1)c1ccccc1	-6.9	18.9	-0.1	-17.8	-20.1	7.8
CC(=O)Nc1ccc2nc(-c3ccc(Br)o3)[nH]c2c1	0.5	-6.0	2.9	0.5	22.9*	7.3
Cc1ccc(-c2cnc(C(O)c3cc(F)cc(Cl)c3)[nH]2)cc1 (stereo not given)	5.8	0.8	5.0	0.7	4.5	3.9
CC(C)[C@H](NC(=O)OCc1ccccc1)C(=O)OCC(=O)NC1(C#N)CCCC1	-5.2	0.7	1.3	10.8	15.9*	-2.4
O=C(Nc1cccc(C(=O)Nc2ccc(F)cc2F)c1)c1ccccc1	-2.0	-9.8	3.8	-0.3	3.7	-2.4
CC1(C)C(Cl)C(=O)C(C(=O)c2ccccc2)C(=O)C1Cl (stereo not given)	0.5	4.0	-0.1	-7.0	2.0	12.3
Cc1cccc(C=Nc2ccc3c4c(cccc24)CC3)c1O	33.8*	25.9	22.6	-8.9	-12.0	24.0
COc1ccccc1C(=O)COC(=O)c1cc([N+](=O)[O-])ccc1N1CCOCC1	-4.5	-13.1	3.8	-6.9	1.3	9.6
CC1(C)CC(NCCN2CCN(C3=CC(=C(C#N)C#N)CC(C)(C)C3)CC2)=CC(=C(C#N)C#N)C1	3.0	-7.6	0.9	2.5	2.2	0.8
O=NN(CCc1ccncc1)c1ccc(OCc2ccccc2)cc1	-4.8	12.2	12.5	-25.3	-10.8	33.7*
CC[N+](C)(CC)CCC/C(=N/O)C(O)(c1ccccc1)c1ccccc1	-18.5	33.4*	0.2	-21.8	-13.8	14.2
CC(Oc1ccc(Cl)cc1)C(=O)N1CCN(C(=O)c2ccco2)CC1 (stereo not given)	0.6	0.9	1.8	-0.5	5.6	3.9
COc1ccc(C(=O)/C=C2\C(=O)Nc3ccc(Br)cc32)cc1	13.6	26.6*	5.4	5.0	-8.7	11.6

Assay outcomes from PubChem.
